Data set [1] can be described thus: Absorption and fluorescence spectroscopy, quantum yield. The format is physicochemical. As to conditions: for λabs max / λem max / Quantum yield: 20% DMSO in water; for λabs max / λem max: room temperature; for Quantum yield: relative to ICG in DMSO, QY=0.12. The method, boiled down:
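Test compounds dissolved in spectral-grade DMSO, diluted in 20% DMSO/water, and read at room temperature. Fluorescence was excited at 700 nm with 5 nm slits, keeping absorbance below 0.1. Molar absorptivity was averaged from three-point measurements at the absorption maximum. Quantum yield was taken relative to ICG in 100% DMSO. Probe in assay buffer was split: one half diluted with water to 1 mL, the other cleaved by caspase-3, then diluted likewise.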

Data set [2] concerns the target T1, recombinant human caspase-3 (Homo sapiens, UniProt P42574).
T1 sequence (P42574 29-175 limits assumed): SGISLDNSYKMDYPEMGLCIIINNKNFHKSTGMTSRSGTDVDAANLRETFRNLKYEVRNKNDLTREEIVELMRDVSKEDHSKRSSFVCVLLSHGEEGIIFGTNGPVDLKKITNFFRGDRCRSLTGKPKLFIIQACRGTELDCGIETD
T1 sequence (P42574 176-277 limits assumed): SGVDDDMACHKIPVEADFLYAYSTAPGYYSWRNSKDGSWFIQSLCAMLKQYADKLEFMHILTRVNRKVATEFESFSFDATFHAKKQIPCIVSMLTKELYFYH
The experiment in a line: Caspase-3 enzyme kinetics of the NIR substrates. The format is biochemical. The method, boiled down:
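Active sites were titrated with Ac-DEVD-pNA (2.5–50 μM, 25°C, absorbance […] nm). Substrate (0.5–100 μM; DMSO stock) hydrolysis was followed by NIR fluorescence (ex 785/em 805 nm) over time. Linear slope ÷ complete-hydrolysis fluorescence × [S] gave vo, fitted to Michaelis–Menten. kcat/KM was computed; ± SEM.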

In a further data set the test system is caspase-3. The note with it: cited from earlier work; for Km: read-out: KM of standard substrate.
The subject of a further data set is A549 cells. The format is cell-based, human. As to conditions: 5 μM paclitaxel for 2 h; read out by fluorescence of 5. The procedure, abridged: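 A549 cells were grown in Ham's F12K with 10% FBS and penicillin/streptomycin at 37°C, 5% CO2, seeded at 1×10^5/well in chamber slides overnight. Cells were loaded with 10 μM probe using GeneJuice in Opti-MEM for 24 h at 37°C. Paclitaxel was given for 2 h at 37°C, then three PBS washes. NIR confocal imaging (785 nm laser) read mean cytoplasmic intensity (Ex/Em 785/805–830) in 12 cells; mean ± SD, t-test.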

Data set [3] in a line: Fluorescence lifetime measurement. In kind it is physicochemical. The note with it: 20% DMSO/water, excitation 773 nm, detection 820 nm, room temperature. The method, boiled down: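 TCSPC used a 773 nm pulsed LED source at 1 MHz, with detection at 90°. Counts were binned at 6.88 ps/channel until the peak reached 10,000, on a 50 ns scale. Instrument response came from Rayleigh scatter of 0.03% Ludox-40. Decays in 20% DMSO/water were fitted to two exponentials, discarding components contributing <3%.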

For data set [4] the following is noted: dissolved in 100% DMSO; reference value used for comparison; cited from earlier work.

“And” between values parts separate entries of the source, which are not always exact repeats. Identical values can stand only once. “Also recorded” adds a separate entry of the source. K(Me2NCp) = not defined here; CbOH = not defined here

Turning to “AcGK(Me2NCp)-DEVD-APK(CbOH)-NH2 ({Ac-Gly-K(Me2NCp)}-DEVDAPK(CbOH)-NH2; reading uncertain; also: printed as AcGK(Me2NCp)-DEVD-APK(CbOH)-NH2) [Compound 5]”, the “Ratio F760/F810 of emission after cleavage” value in data set [1] (5 after enzymatic cleavage by caspase-3, diluted with water) is 7.16. For the same molecule, in data set [1], the λabs max was 759 nm and 790 nm; the λem max worked out at 763 nm; the Quantum yield is on record as less than 0.001. For the same molecule, the “kcat (turnover number)” value in data set [2] (5 (0.5 to 100 μM) with caspase 3 (290 pM), 10 mM PIPES pH 7.4, 2 mM EDTA, 0.1% CHAPS, 5 mM DTT, triplicate, λex=785 nm, λem=805 nm, ± standard error of the mean, SEM) was 1.02 ± 0.06 s⁻¹. In data set [2] (assay buffer pH 7.4, recombinant human caspase-3), the “Cleavage (hydrolysis) by caspase-3, in words” value is reported as “cleaved more readily than 4; also recorded: readily cleaved”. Besides, the “kcat/KM (catalytic efficiency)” value in data set [2] (caspase-3, computed from kcat and KM) came to 68000 M⁻¹ s⁻¹. Further, the Michaelis-Menten constant (Km) (commonly the substrate concentration at which the rate is half of its maximum) in data set [2] (read-out: KM (Michaelis-Menten constant), 5 (0.5 to 100 μM) with caspase 3 (290 pM), 10 mM PIPES pH 7.4, 2 mM EDTA, 0.1% CHAPS, 5 mM DTT, triplicate, λex=785 nm, λem=805 nm, ± standard error of the mean, SEM) was found to be 15 ± 3 µM.

Consider Ac-DEVD-AMC, for which, in the data set on caspase-3, the “kcat of standard substrate” value is 0.75 s⁻¹ and the Km is 9.7 µM.

Take `CC(=O)O[C@H]1C(=O)[C@@]2(C)[C@H]([C@H](OC(=O)c3ccccc3)[C@]3(O)C[C@H](OC(=O)[C@H](O)[C@@H](NC(=O)c4ccccc4)c4ccccc4)C(C)=C1C3(C)C)[C@]1(OC(C)=O)CO[C@@H]1C[C@@H]2O` [paclitaxel]: in the data set with A549 cells, the “Activation of caspase-3 in A549 cells” value is “sufficient to activate caspase-3”.

With `CC1(C)C(/C=C/C=C/C=C/C=C2/N(CCC(=O)O)c3ccc4ccccc4c3C2(C)C)=[N+](CCC(=O)[O-])c2ccc3ccccc3c21` [Compound 2, cypate, reference compound], in data set [1], the λabs max was 783 nm, the λem max turned out to be 808 nm and the Quantum yield stood at 0.031. The Lifetime in data set [3] was 0.25 ns.

For Ac-DEVD-pNA, in the data set with caspase-3, the “kcat of standard substrate” value was 2.4 s⁻¹ and the Km was 11 µM.

As to `CC1(C)C(/C=C/C=C/C=C/C=C2\N(CCCCS(=O)(=O)O)c3ccc4ccccc4c3C2(C)C)=[N+](CCCCS(=O)(=O)[O-])c2ccc3ccccc3c21` [ICG, indocyanine green], the “Fluorescence quantum yield of the standard” value in data set [4] is given as 0.12.

The values above are taken from paper PMC2913166 (Molecular pharmaceutics, 2009).
